Results on one molecule are retold here after ChEMBL document CHEMBL3232870, “Discovery of 3-(4-methanesulfonylphenoxy)-N-[1-(2-methoxy-ethoxymethyl)-1H-pyrazol-3-yl]-5-(3-methylpyridin-2-yl)-benzamide as a novel glucokinase activator (GKA) for the treatment of type 2 diabetes mellitus” (Bioorg Med Chem, 2014).

Values after ≈ are worked out from the molar mass of the structure shown.

The subject of series [1] is Mus musculus. In words: Toxicity in C57BL/J6 mouse assessed as hypoglycemia at 150 mg/kg, po. Conditions: in vivo; call rule not given here.
For series [2], the target named is Cytochrome P450 2D6 (Homo sapiens, UniProt P10635). In words: Inhibition of CYP2D6 in human liver microsomes. Type of series: ADME. The procedure, abridged:
(§1)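 Pooled human liver microsomes at 0.25 mg/mL, each with a CYP-selective substrate and test compound up to 25 µM, preincubated at 37 °C. It is stopped on ice with ice-cold acetonitrile and centrifuged, and the supernatant is analysed by LC–MS/MS.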

Series [3] in a line: Cmax in male Sprague-Dawley rat at 1000 mg/kg, po measured on day 14. Type of series: ADME, organism-based. Set-up: dose 1000 mg/kg, route oral. As to conditions: in vivo. The essentials:
(§2)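 Sprague–Dawley rats, 5 weeks old at arrival, both sexes. Given the compound by oral gavage once daily for 14 days at 0, 250, 500 or 1000 mg/kg/day, with 0.5% methylcellulose as vehicle. Toxicokinetic parameters were determined on Day 1 and Day 14.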

Series [4] in a line: Metabolic stability in human liver microsomes assessed as compound remaining after 1 hr relative to control. Type of series: ADME. As to conditions: read-out: Stability. The procedure, abridged:
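Liver microsomes from mouse, dog or human were incubated with compound for 1 h, and the percentage of compound remaining was determined.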
For orientation: Microsomes from liver hold many membrane-bound enzymes, among them those of drug oxidation.

The target in series [5] is T1, Hexokinase-4 (Homo sapiens, UniProt P35557).
T1 sequence (P35557 whole entry): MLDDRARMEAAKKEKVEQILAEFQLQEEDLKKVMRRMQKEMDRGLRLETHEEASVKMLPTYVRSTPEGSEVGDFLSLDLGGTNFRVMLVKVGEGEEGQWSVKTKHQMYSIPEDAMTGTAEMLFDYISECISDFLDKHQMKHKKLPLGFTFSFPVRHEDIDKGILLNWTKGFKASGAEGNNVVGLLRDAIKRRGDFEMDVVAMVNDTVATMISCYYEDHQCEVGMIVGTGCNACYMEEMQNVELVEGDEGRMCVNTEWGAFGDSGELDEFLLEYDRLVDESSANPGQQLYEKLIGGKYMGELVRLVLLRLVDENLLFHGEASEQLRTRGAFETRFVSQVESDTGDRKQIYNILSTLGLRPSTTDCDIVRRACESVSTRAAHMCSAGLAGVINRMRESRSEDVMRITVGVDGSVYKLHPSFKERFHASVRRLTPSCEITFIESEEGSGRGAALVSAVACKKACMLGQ
In words: Activation of recombinant human pancreatic glucokinase using 10 mM glucose by spectrophotometry. The procedure, abridged:
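Purified recombinant human pancreatic glucokinase, compounds in DMSO. Buffer: 25 mM HEPES pH 7.4, 10 mM glucose, 25 mM KCl, 1 mM MgCl2, 1 mM DTT, 1 mM ATP, 1 mM NADP, 2.5 U/mL G6PDH. Activity was expressed against DMSO-only control (100%). EC50 came from 12 concentrations fitted to a variable-slope sigmoidal curve. Values are means of three duplicate runs.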

In series [6] the test system is Salmonella typhimurium. In words: Cytotoxicity in Salmonella typhimurium TA100 at 1.5 to 5000 ug/plate in presence of S9 fraction. The class given is organism-based. Conditions: salmonella enterica subsp. enterica serovar typhimurium. The procedure, abridged:
(§3)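 Ames reverse mutation test by direct plate incorporation in S. typhimurium TA98 and TA100, with or without Aroclor 1254-induced rat liver S9 mix. Compound in DMSO at 1.5–5000 µg/plate, plated in top agar, incubated 37 °C for about 50 h, then revertant colonies counted. Plates were checked for precipitation and cytotoxicity. A positive was a reproducible, dose-related increase in revertants of more than 2-fold.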

Series [7] in a line: Mean residence time in ICR mouse at 3 mg/kg, iv and 10 mg/kg, po. Conditions: in vivo. The class given is ADME, organism-based. The procedure, abridged: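 Male ICR mice and 7-week-old SD rats received a 3 mg/kg iv bolus or a 10 mg/kg oral gavage dose. Plasma was precipitated with 2 volumes of acetonitrile and analysed by HPLC. Parameters came from noncompartmental analysis.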

Series [8] relates to Salmonella typhimurium. In words: Genotoxicity in Salmonella typhimurium TA98 assessed as increase in number of revertants at 1.5 to 5000 ug/plate by Ames test in absence of S9 fraction. The class given is toxicity, organism-based. Conditions: salmonella enterica subsp. enterica serovar typhimurium. The essentials: as §3
For orientation: In the Ames test, an excess of revertant colonies over the control signals mutagenicity.

Series [9] is described as follows: Clearance in ICR mouse at 3 mg/kg, iv and 10 mg/kg, po. Type of series: ADME, organism-based. Conditions: in vivo. The essentials:
(§4)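 Male ICR mice and 7-week-old SD rats received a 3 mg/kg intravenous bolus or a 10 mg/kg oral gavage dose. Plasma was deproteinized with acetonitrile (2 volumes) and compound measured by HPLC. Parameters came from noncompartmental analysis.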

A short description of series [10]: AUC in ICR mouse at 3 mg/kg, iv and 10 mg/kg, po. Type of series: ADME, organism-based. As to conditions: plasma. The essentials:
as §4

The target of series [11] is Cytochrome P450 3A (Homo sapiens, UniProt P08684+P20815+Q9HB55+P24462). In words: Inhibition of CYP3A in human liver microsomes. Type of series: ADME. The procedure, abridged: as §1
Series [12] in a line: Tmax in female Sprague-Dawley rat at 250 mg/kg, po measured on day 1. Type of series: ADME, organism-based. Further details: dose 250 mg/kg, route oral. Conditions: in vivo. The procedure, abridged: (§5)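 Sprague–Dawley rats of both sexes, 5 weeks old at arrival, received daily oral gavage at 0, 250, 500 or 1000 mg/kg/day for 14 days. Vehicle was 0.5% methylcellulose at 10 mL/kg. Toxicokinetics were taken on Day 1 and Day 14. Necropsy was by Day 15. Testis was fixed in modified Davidson's fixative, paraffin-sectioned and H&E-stained, with histopathology on control and high-dose groups only.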

Series [13] relates to Mus musculus. In words: Toxicity in fasting C57BL/J6 mouse assessed as glucose lowering effect at 50 mg/kg, po after 30 to 360 mins. Type of series: organism-based. Further details: dose 50 mg/kg, route oral. Conditions: in vivo. The procedure, abridged: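 Eight-week-old male C57BL/6 mice were fasted 6 h with free access to water, then dosed orally with compound or 0.5% methylcellulose vehicle, with no glucose challenge. Blood glucose was followed up to 360 min, n = 6 per group.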

Series [14] can be described thus: AUC (0 to t) in female Sprague-Dawley rat at 250 mg/kg, po measured on day 14. The class given is ADME, organism-based. Conditions: plasma. Further details: dose 250 mg/kg, route oral. The procedure, abridged: as §2
Series [15] in a line: Tmax in female Sprague-Dawley rat at 500 mg/kg, po measured on day 1. The class given is ADME, organism-based. Set-up: dose 500 mg/kg, route oral. Conditions: in vivo. The procedure, abridged: as §5
The nature of series [16]: Cmax in male Sprague-Dawley rat at 500 mg/kg, po measured on day 1. As to conditions: in vivo. Further details: dose 500 mg/kg, route oral. The class given is ADME, organism-based. The essentials: as §2
Series [17] deals with Mus musculus. In words: Antidiabetic activity in glucose-treated C57BL/J6 db/db mouse assessed as reduction of glucose AUC at 30 to 100 mg/kg, po administered for 2 weeks preincubated for 30 mins followed by glucose challenge measured after 30 to 180 mins by oral glucose tolerance test relative to control. The class given is functional. Further details: scale not given: the % may be the effect or the level left. The essentials: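 Oral glucose tolerance test. Mice: eight-week-old male C57BL/6 or ten-week-old male C57BLKS/J db/db, fasted overnight with water. Compound or 0.5% methylcellulose vehicle given orally, then an oral 2 g/kg glucose challenge 30 min later. Tail-tip blood glucose was read just before and at 30, 60, 90, 120 and 180 min. AUC was calculated from the time–glucose curve; n = 6.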

A short description of series [18]: Cmax in ICR mouse at 3 mg/kg, iv and 10 mg/kg, po. Conditions: in vivo. Type of series: ADME, organism-based. The essentials:
as §4

Series [19] can be described thus: Aqueous solubility of the compound in phosphate buffer at pH 7.4. Type of series: physicochemical.
Series [20] in a line: Cmax in female Sprague-Dawley rat at 250 mg/kg, po measured on day 14. Type of series: ADME, organism-based. Further details: dose 250 mg/kg, route oral. As to conditions: in vivo. The procedure, abridged: as §2
For series [21], the system named is Rattus norvegicus. In words: Toxicity in Sprague-Dawley rat assessed as seminiferous tubule vacuolation at 250 to 1000 mg/kg, po by hematoxylin and eosin staining-based microscopy. Type of series: organism-based. Further details: dose 250-1000 mg/kg, route oral. As to conditions: in vivo. The procedure, abridged: as §5

Chain of Cytochrome P450 2D6 (P10635 whole entry): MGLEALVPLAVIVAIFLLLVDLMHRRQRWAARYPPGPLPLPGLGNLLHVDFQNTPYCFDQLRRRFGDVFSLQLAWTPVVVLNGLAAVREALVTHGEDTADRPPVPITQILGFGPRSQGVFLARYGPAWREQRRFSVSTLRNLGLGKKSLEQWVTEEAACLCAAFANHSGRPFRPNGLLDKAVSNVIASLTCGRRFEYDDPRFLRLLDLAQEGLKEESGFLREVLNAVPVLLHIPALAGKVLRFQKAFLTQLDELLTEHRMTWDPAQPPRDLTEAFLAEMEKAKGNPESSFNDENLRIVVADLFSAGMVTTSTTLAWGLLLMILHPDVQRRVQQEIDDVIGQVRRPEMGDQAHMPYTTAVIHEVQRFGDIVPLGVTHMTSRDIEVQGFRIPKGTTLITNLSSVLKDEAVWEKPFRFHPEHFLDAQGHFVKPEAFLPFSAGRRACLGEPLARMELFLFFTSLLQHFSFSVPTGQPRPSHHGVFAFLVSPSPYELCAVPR

The Cmax is the maximum level reached in the sampled fluid or tissue. In general, EC50 refers to the concentration that produces a half-maximal response. As usually defined, the MRT is a mean duration of stay, worked out from the concentration-time curve. In general, AUC refers to concentration integrated over time. In general, Tmax refers to the time at which the peak concentration occurs. By AUC(0-t) is commonly meant exposure summed from dosing to a finite time, without extrapolation to infinity. For orientation: solubility means the concentration that dissolves in the medium under given conditions. On to `COCCOCn1ccc(NC(=O)c2cc(Oc3ccc(S(C)(=O)=O)cc3)cc(-c3ncccc3C)c2)n1`, for which the Activity entry in series [1] is “Non-toxic”; in series [6], “Non-toxic”; in [8], “Non-toxic”; in [13], “Toxic”; in series [17], 39.8%; in series [21] it was “Non-toxic”. The “inhibition (INH)” value in series [2] and in series [11] was “Not Active” in each case. For the same molecule, the Cmax was 3090 ng/mL in [3], 4100 ng/mL in series [16], 11700 ng/mL in series [18] and 5200 ng/mL in [20]. Further, the remaining at 1 h in series [4] is greater than 60%. The EC50 in [5] was found to be 315 nM. This molecule showed a mean residence time (MRT) in [7] of 0.92 h. The molecule also showed a clearance in [9] of 3.33 mL/min/kg. In series [10], this molecule returned an AUC of 11900 ng·h/mL. Moreover, the values for the Tmax in [12] and in series [15] were 3.7 h and 3.3 h, respectively. In series [14], this molecule displayed an AUC(0-t) of 17600 ng·h/mL. Moreover, the concentration in solution in series [19] (solubility) came to 122 µM (≈ 65.5 µg/mL).
